The text below walks through data of ChEMBL document CHEMBL6182837, “Discovery and biological evaluation of nitrofuranyl-pyrazolopyrimidine hybrid conjugates as potent antimicrobial agents targeting Staphylococcus aureus and methicillin-resistant S. aureus” (RSC Med Chem, 2025).

Structures are written as SMILES. In brackets after ≈: the same amount, converted by molar mass. Activity calls are given as the source filed them. The rule behind the calls is not given here.

The test system of assay [1] is Staphylococcus aureus. Nature of the assay: Induction of morphological disruption in Staphylococcus aureus ATCC 29213 at 1 to 2 times MIC incubated for 2 to 6 hrs by SEM analysis. Conditions: time 2-6 hrs. Format: functional, organism-based. The method in brief: (§1)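 Bacteria incubated for 2 h and 6 h at 1×, 2× and 4× MIC, with vancomycin and daptomycin at 1× and 2× MIC and untreated cells; cell morphology imaged by scanning electron microscopy.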

The subject of assay [2] is Staphylococcus aureus. Nature of the assay: Induction of morphological disruption in methicillin-resistant Staphylococcus aureus ATCC 15187 at 1 to 2 times MIC incubated for 2 to 6 hrs by SEM analysis. The settings on record: time 2-6 hrs. Format: functional, organism-based. The method in brief: as §1
For assay [3], the system named is Staphylococcus aureus. Nature of the assay: Antibacterial activity against Staphylococcus aureus SA-K2192 overexpressing TetK by Alamar blue staining based analysis. It counts as functional. Background: The colour change of resazurin is a common sign of viable cells or microbes.
Assay [4] relates to Staphylococcus aureus. Nature of the assay: Antibacterial activity against Staphylococcus aureus SA-K2191 overexpressing MsrA by Alamar blue staining based analysis. It counts as functional.
Assay [5] deals with Staphylococcus aureus. Nature of the assay: Disruption of cell membrane integrity in Staphylococcus aureus ATCC 29213 assessed as red fluorescence at 2 times MIC incubated for 2.5 hrs by DAPI/PI staining based fluorescence microscopy. It counts as functional, organism-based. Summed up: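 Bacteria treated at 1× and 2× MIC, with vancomycin 2× MIC as control and an untreated blank; stained with DAPI (all cells) and propidium iodide (membrane-damaged cells); imaged by fluorescence microscopy, red PI signal taken as membrane damage.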

Assay [6] concerns Staphylococcus aureus. Nature of the assay: Disruption of pre-formed biofilms of methicillin-resistant Staphylococcus aureus ATCC 15187 at 4 to 6 times MIC incubated for 24 hrs by absorbance based method relative to control. It counts as functional.
Assay [7] has as its system Staphylococcus aureus. Nature of the assay: Antibacterial activity against methicillin-resistant Staphylococcus aureus ATCC 15187 infected in male […] mouse assessed as reduction in bacterial load in kidney at 50 mg/kg measured after 24 hrs by colony counting method. It counts as functional, organism-based. Summed up: (§2)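 Mouse peritonitis model: 0.1 ml MRSA suspension (10^8 CFU ml−1) given intraperitoneally; treatment intraperitoneal at 50 or 100 mg kg−1 at 2 and 5 h post-infection, with saline and vancomycin (50 mg kg−1) controls; killed at 24 h; kidney and lung homogenates plated on Mueller–Hinton agar with 20 μg ml−1 ciprofloxacin, 24 h; CFU ml−1; unpaired t-test.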

In assay [8] the test system is Staphylococcus aureus. Nature of the assay: Inhibition of biofilm formation of methicillin-resistant Staphylococcus aureus ATCC 15187 at 0.5 times MIC incubated for 27 hrs by absorbance based method. Format: functional, organism-based.
Assay [9] has as its system Staphylococcus aureus. Nature of the assay: Antibacterial activity against Ciprofloxacin-sensitive Staphylococcus aureus […] by Alamar blue staining based analysis. Format: functional.
In assay [10] the test system is Staphylococcus aureus. Nature of the assay: Antibacterial activity against Staphylococcus aureus SA-1199B overexpressing NorA by Alamar blue staining based analysis. It counts as functional.
Assay [11] has as its system Staphylococcus aureus. Nature of the assay: Antibacterial activity against methicillin-resistant Staphylococcus aureus ATCC 15187 infected in male […] mouse assessed as reduction in bacterial load in lung at 50 mg/kg measured after 24 hrs by colony counting method. It counts as functional, organism-based. The method in brief:
as §2

The test system of assay [12] is Staphylococcus aureus. Nature of the assay: Inhibition of biofilm formation of Staphylococcus aureus ATCC 29213 at 0.5 times MIC incubated for 27 hrs by absorbance based method. Format: functional, organism-based.
The test system of assay [13] is Staphylococcus aureus. Nature of the assay: Disruption of pre-formed biofilms of Staphylococcus aureus ATCC 29213 at 4 to 6 times MIC incubated for 24 hrs by absorbance based method relative to control. It counts as functional.

For `CCCCCCCCCC(=O)N[C@@H](Cc1c[nH]c2ccccc12)C(=O)N[C@@H](CC(N)=O)C(=O)N[C@@H](CC(=O)O)C(=O)N[C@@H]1C(=O)NCC(=O)N[C@@H](CCCN)C(=O)N[C@@H](CC(=O)O)C(=O)N[C@H](C)C(=O)N[C@@H](CC(=O)O)C(=O)NCC(=O)N[C@H](CO)C(=O)N[C@@H]([C@@H](C)CC(=O)O)C(=O)N[C@@H](CC(=O)c2ccccc2N)C(=O)O[C@@H]1C`, the result in the assay on Staphylococcus aureus [1] and in the assay on Staphylococcus aureus [2] was Active.
By MIC is commonly meant the lowest concentration that inhibits growth of the organism. A high value points to a less susceptible organism. Regarding `CN[C@H](CC(C)C)C(=O)N[C@H]1C(=O)N[C@@H](CC(N)=O)C(=O)N[C@H]2C(=O)N[C@H]3C(=O)N[C@H](C(=O)N[C@H](C(=O)O)c4cc(O)cc(O)c4-c4cc3ccc4O)[C@H](O)c3ccc(c(Cl)c3)Oc3cc2cc(c3O[C@@H]2O[C@H](CO)[C@@H](O)[C@H](O)[C@H]2O[C@H]2C[C@](C)(N)[C@H](O)[C@H](C)O2)Oc2ccc(cc2Cl)[C@H]1O` [VANCOMYCIN], the MIC against Staphylococcus aureus [3] is 0.56 µg/mL (≈ 0.386 µM); in the assay on Staphylococcus aureus [4], 0.25 µg/mL (≈ 0.173 µM); against Staphylococcus aureus [9] it was 0.25 µg/mL (≈ 0.173 µM); against Staphylococcus aureus [10] it was 0.25 µg/mL (≈ 0.173 µM). The result in the assay on Staphylococcus aureus [1], in the assay on Staphylococcus aureus [5], with Staphylococcus aureus [7], with Staphylococcus aureus [2] and in the assay with Staphylococcus aureus [11] was Active. Further, the Activity with Staphylococcus aureus [6] and with Staphylococcus aureus [13] was 40% each time. Further, the inhibition result in the assay on Staphylococcus aureus [8] and in the assay on Staphylococcus aureus [12] was “inactive” each time.
